From ChEMBL document CHEMBL1155709, “Eleven novel diarylheptanoids and two unusual diarylheptanoid derivatives from the seeds of Alpinia blepharocalyx” (2001)

What was measured:
[1] = Cytotoxicity against mouse 26-L5 cells by MTT assay; format: functional; conditions: read-out: ED50 (the source's name)
In short: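 Murine colon 26-L5 carcinoma cells grown in RPMI-1640 with 10% fetal calf serum, 0.1% NaHCO3 and 2 mM glutamine. MTT assay compared viability in the presence and absence of agents, giving ED50 values. Positive controls were 5-fluorouracil and curcumin.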

HT-1080 = assay: Cytotoxicity against human HT1080 cells by MTT assay; format: functional; conditions: read-out: ED50 (the source's name)
In short: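 Human HT-1080 fibrosarcoma cells kept in Eagle's minimum essential medium with 10% fetal calf serum, 0.1% NaHCO3 and 2 mM glutamine. Viability with and without test agents was read by standard MTT assay, and ED50 was reported. 5-Fluorouracil and curcumin served as positive controls.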

COc1cc2c(c3c1C(=O)CC(c1ccc(O)cc1)O3)[C@H](C[C@@H](O)CCc1ccc(O)cc1)C[C@H](c1ccc(O)cc1)O2 (mixture of isomers)
EC50 ([1]; Mus musculus): 42.1 µM | EC50 (HT-1080; Homo sapiens, HT-1080): 10.1 µM

COc1cc2c(c3c1C(=O)CC(c1ccc(O)cc1)O3)[C@@H]1C[C@H](CCc3ccc(O)cc3)O[C@@H]1O2 (stereo in doubt; 13) [NEOCALYXIN A]
EC50 [1]: 78 µM | EC50 (HT-1080): 20.2 µM

COc1cc(O)c(C(/C=C/c2ccc(O)cc2)C[C@@H](O)CCc2ccc(O)cc2)c2c1C(=O)CC(c1ccc(O)cc1)O2 (some centres not stated) [CALYXIN E]
EC50 ([1]; Mus musculus): 98.1 µM | EC50 (HT-1080; Homo sapiens, HT-1080): 21.7 µM

COc1cc2c(c3c1C(=O)CC(c1ccc(O)cc1)O3)[C@@H]1C[C@H](CCc3ccc(O)cc3)O[C@@H]1O2 (stereo in doubt; 12) [NEOCALYXIN A]
EC50 ([1]; Mus musculus): > 100 µM | EC50 (HT-1080; Homo sapiens, HT-1080): 10.7 µM

COc1cc(O)c([C@@H]2C[C@H](CCc3ccc(O)cc3)O[C@H](c3ccc(O)cc3)C2)c(O)c1C(=O)/C=C/c1ccc(O)cc1 [CALYXIN B]
EC50 ([1]; Mus musculus): 10.4 µM | EC50 (HT-1080; Homo sapiens, HT-1080): 10.4 µM

COc1cc2c(c3c1C(=O)CC(c1ccc(O)cc1)O3)[C@@H]1C[C@H](CCc3ccc(O)cc3)O[C@H](c3ccc(O)cc3)[C@H]1[C@H](c1ccc(O)cc1)O2 (stereo in doubt; 7) [CALYXIN J]
EC50 ([1]; Mus musculus): 23.2 µM | EC50 (HT-1080): 8.19 µM

COc1cc(O)c([C@@H]2C[C@H](CCc3ccc(O)cc3)O[C@@H](c3ccc(O)cc3)C2)c(O)c1C(=O)/C=C/c1ccc(O)cc1 [EPICALYXIN F]
EC50 ([1]; Mus musculus): 0.89 µM | EC50 (HT-1080; Homo sapiens, HT-1080): 1.71 µM

COc1cc(O)c([C@@H]2C[C@H](CCc3ccc(O)cc3)O[C@H](c3ccc(O)cc3)C2)c2c1C(=O)CC(c1ccc(O)cc1)O2 (stereo in doubt; 4) [CALYXIN K]
EC50 [1]: 33 µM | EC50 (HT-1080): 4.75 µM

COc1cc(O)c2c(c1C(=O)/C=C/c1ccc(O)cc1)O[C@@H](c1ccc(O)cc1)C[C@H]2C[C@@H](O)CCc1ccc(O)cc1 [CALYXIN L]
EC50 ([1]; Mus musculus): 28.2 µM | EC50 (HT-1080; Homo sapiens, HT-1080): 44.3 µM

COc1cc(O)c([C@@H]2C[C@H](CCc3ccc(O)cc3)O[C@@H](c3ccc(O)cc3)C2)c2c1C(=O)CC(c1ccc(O)cc1)O2 (some centres not stated) [CALYXIN G]
EC50 ([1]; Mus musculus): 42.2 µM | EC50 (HT-1080; Homo sapiens, HT-1080): 25.9 µM

COc1cc(/C=C/C(=O)CC(=O)/C=C/c2ccc(O)c(OC)c2)ccc1O [CURCUMIN]
EC50 ([1]; Mus musculus): 23.2 µM | EC50 (HT-1080; Homo sapiens, HT-1080): 23.4 µM

COc1cc2c(c3c1C(=O)CC(c1ccc(O)cc1)O3)[C@@H]1C[C@H](CCc3ccc(O)cc3)O[C@H](c3ccc(O)cc3)[C@H]1[C@H](c1ccc(O)cc1)O2 (mixture of isomers) [CALYXIN J]
EC50 [1]: 13.7 µM | EC50 (HT-1080): 0.32 µM

COc1cc(O)c([C@@H]2C[C@H](CCc3ccc(O)cc3)O[C@H](c3ccc(O)cc3)C2)c2c1C(=O)CC(c1ccc(O)cc1)O2 (stereo in doubt; 3) [CALYXIN K]
EC50 [1]: 7.73 µM | EC50 (HT-1080; Homo sapiens, HT-1080): 5.09 µM

COc1cc(O)c2c(c1C(=O)/C=C/c1ccc(O)cc1)O[C@H](c1ccc(O)cc1)[C@@H]1[C@@H](c3ccc(O)cc3)O[C@@H](CCc3ccc(O)cc3)C[C@@H]21 [EPICALYXIN I]
EC50 ([1]; Mus musculus): 12.1 µM | EC50 (HT-1080; Homo sapiens, HT-1080): 5.88 µM

O=c1[nH]cc(F)c(=O)[nH]1 [FLUOROURACIL]
EC50 ([1]; Mus musculus): 0.53 µM | EC50 (HT-1080; Homo sapiens, HT-1080): 8 µM

COc1cc(O)c2c(c1C(=O)/C=C/c1ccc(O)cc1)O[C@@H](c1ccc(O)cc1)[C@@H]1[C@@H](c3ccc(O)cc3)O[C@@H](CCc3ccc(O)cc3)C[C@@H]21 [CALYXIN I]
EC50 ([1]; Mus musculus): 8.39 µM | EC50 (HT-1080; Homo sapiens, HT-1080): 9.08 µM
